Measurements as given in ChEMBL document CHEMBL4765447, “Design, synthesis and biological evaluation of diamino substituted cyclobut-3-ene-1,2-dione derivatives for the treatment of drug-resistant tuberculosis” (Eur J Med Chem, 2020).
Values after ≈ are worked out from the molar mass of the structure shown.

Columns and labels:
[1] = test system: Mycobacterium tuberculosis; test: Inhibition of ATP synthase in multi-drug resistant Mycobacterium tuberculosis clinical isolate 13946 assessed as reduction in bacterial growth incubated for 7 days by microplate alamar blue assay; details: time 7.0 day
Outline: (§1)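 Microplate alamar blue assay. Strains grown to late log phase in 7H9 broth with 0.2% glycerol, 0.05% Tween 80 and 10% ADC, then washed, filtered (8 µm) and frozen. Twofold compound dilutions with 2×10^5 CFU per well at 37 °C. On day 7, Tween 80 and alamar blue added; after 16–24 h, fluorescence read at 530/590 nm. MIC is the lowest concentration giving ≥90% fluorescence reduction versus bacterium-only controls.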

[2] = test system: Mycobacterium tuberculosis; test: Inhibition of ATP synthase in multi-drug resistant Mycobacterium tuberculosis clinical isolate 14862 assessed as reduction in bacterial growth incubated for 7 days by microplate alamar blue assay; details: time 7.0 day; outline: as §1
[3] = test system: Mycobacterium tuberculosis; test: Inhibition of ATP synthase in bedaquiline-resistant Mycobacterium tuberculosis assessed as reduction in bacterial growth incubated for 7 days by microplate alamar blue assay; details: time 7.0 day; outline: as §1
[4] = Ratio of MIC for inhibition of ATP synthase in bedaquiline-resistant Mycobacterium tuberculosis to MIC for inhibition of ATP synthase in Mycobacterium tuberculosis H37Rv
Outline: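 Ratio of alamar-blue MIC against the bedaquiline-resistant strain to MIC against H37Rv, both measured in the 7-day microplate alamar blue assay.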

O=C1CCCc2cc(Nc3c(NCc4ccccn4)c(=O)c3=O)ccc21
MIC=>90 [1]: 0.488 µg/mL (≈ 1.4 µM) | MIC=>90 [2]: 0.895 µg/mL (≈ 2.58 µM)

COc1nc2ccc(Br)cc2cc1[C@@H](c1ccccc1)[C@@](O)(CCN(C)C)c1cccc2ccccc12
MIC=>90 [3]: 2.23 µg/mL (≈ 4.02 µM) | Ratio [4]: 62

NNC(=O)c1ccncc1
MIC=>90 [1]: 2.26 µg/mL (≈ 16.5 µM) | MIC=>90 [2]: > 10 µg/mL | MIC=>90 [3]: 0.052 µg/mL (≈ 0.379 µM)

CO[C@H]1/C=C/O[C@@]2(C)Oc3c(C)c(O)c4c(O)c(c(/C=N/N5CCN(C)CC5)c(O)c4c3C2=O)NC(=O)/C(C)=C\C=C\[C@H](C)[C@H](O)[C@@H](C)[C@@H](O)[C@@H](C)[C@H](OC(C)=O)[C@@H]1C
MIC=>90 [1]: > 10 µg/mL | MIC=>90 [2]: 9.32 µg/mL (≈ 11.3 µM)

O=c1c(NCc2ccccn2)c(Nc2ccc3c(c2)OCO3)c1=O
MIC=>90 [1]: 0.47 µg/mL (≈ 1.45 µM) | MIC=>90 [2]: 0.499 µg/mL (≈ 1.54 µM) | MIC=>90 [3]: 3.76 µg/mL (≈ 11.6 µM) | Ratio [4]: 7.5

O=c1c(NCc2ccccn2)c(Nc2ccc3scnc3c2)c1=O
MIC=>90 [1]: 3.53 µg/mL (≈ 10.5 µM) | MIC=>90 [2]: 3.37 µg/mL (≈ 10 µM)

O=c1c(NCc2ccccn2)c(Nc2ccc3c(c2)CCC3)c1=O
MIC=>90 [1]: 0.903 µg/mL (≈ 2.83 µM) | MIC=>90 [2]: 0.94 µg/mL (≈ 2.94 µM)

O=c1c(NCc2ccccn2)c(-c2ccc(N3CCOCC3)cc2)c1=O
MIC=>90 [1]: 0.107 µg/mL (≈ 0.306 µM) | MIC=>90 [2]: 0.114 µg/mL (≈ 0.326 µM) | MIC=>90 [3]: 3.02 µg/mL (≈ 8.63 µM) | Ratio [4]: 14.9

Cc1cc(Nc2c(NCc3ccccn3)c(=O)c2=O)ccc1N1CCSCC1
MIC=>90 [1]: 0.257 µg/mL (≈ 0.651 µM) | MIC=>90 [2]: 0.207 µg/mL (≈ 0.525 µM) | MIC=>90 [3]: 4.85 µg/mL (≈ 12.3 µM) | Ratio [4]: 5.7
